Experimental findings from ChEMBL document CHEMBL3098078, “Design, Synthesis, and Antiviral Evaluation of Chimeric Inhibitors of HIV Reverse Transcriptase” (ACS Med Chem Lett, 2013) are described below.

Data set [1] in a line: (§1) Cytotoxicity against human MT2 cells after 5 days by MTT assay. The class given is cell-based. The settings on record: MT2 cells. The method in brief: (§2)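 MT-2 cells infected with HIV-1 IIIB are read by MTT assay following a previously published protocol. Inhibition of viral replication gives EC50, and the cytotoxicity read-out gives CC50.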
Data set [2] concerns Human immunodeficiency virus 1. As to the kind of experiment: Antiviral activity against HIV1 3B infected in human MT2 cells after 5 days by MTT assay. The class given is functional, organism-based. The gist of the method:
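HIV-1 IIIB replication in MT-2 cell culture, with MTT read-out following a previously published protocol. The nucleoside form was tested. d4T and ddC (NRTI) and TMC120 (NNRTI) were run alongside as positive controls.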
Background: Formazan colour is commonly taken as a measure of viable cells.

Data set [3] can be described thus: Selectivity index, ratio of CC50 for human MT2 cells to EC50 for HIV1 3B. The class given is toxicity, cell-based. The settings on record: read-out: Ratio CC50/EC50.
In data set [4] the test system is Human immunodeficiency virus 1. As to the kind of experiment: Ratio of d4T EC50 to compound EC50 for HIV1 3B infected in human MT2 cells. The class given is functional.
The target in data set [5] is Human immunodeficiency virus type 1 reverse transcriptase (Human immunodeficiency virus 1) (UniProt Q72547). As to the kind of experiment: Ratio of d4T IC50 to compound IC50 for HIV-1 6His-tagged reverse transcriptase p66/p51.
Data set [6] has as its system MT2. Described as §1. The class given is cell-based. The note with it: mt2, 120 h. The method in brief:
as §2

Data set [7] addresses Human immunodeficiency virus type 1 reverse transcriptase (Human immunodeficiency virus 1, UniProt Q72547). As to the kind of experiment: Inhibition of HIV-1 6His-tagged reverse transcriptase p66/p51-mediated TTP incorporation into D23/D36 primer/template preincubated for 15 mins followed by D23/D36 primer/template and TTP addition measured after 15 mins by PAGE analysis. The gist of the method:
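Steady-state competition assay measuring inhibition of HIV-1 RT-catalysed TTP incorporation opposite template A into radiolabeled D23/D36 primer/template. Products are resolved on gel across increasing inhibitor concentrations, with a reference NNRTI positive control at 250 nM. Percent RT activity loss is plotted against inhibitor concentration to derive IC50.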

For data set [8], the target named is Human immunodeficiency virus type 1 reverse transcriptase (Human immunodeficiency virus 1) (UniProt Q72547). As to the kind of experiment: Binding affinity to HIV-1 6His-tagged reverse transcriptase p66/p51 assessed as compound incorporation into D23/D36 primer/template at 50 uM after 60 mins by PAGE analysis in presence of MgCl2. The method in brief:
(§3)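 Single-turnover incorporation by HIV-1 RT of the chimeric triphosphate as substrate, using radiolabeled D23/D36 primer/template (template base pairs with TTP). Reactions are sampled at a 0 time point, and a negative control lacks Mg2+. Products are resolved by gel electrophoresis to detect an elongated primer band. A mispaired D23/D36B primer/template (dC opposite template dGMP) serves as a comparison.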

The target is the same in data set [9]. Nature of the data set: Binding affinity to HIV-1 6His-tagged reverse transcriptase p66/p51 assessed as compound incorporation into D23/D36 primer/template at 50 uM after 60 mins by PAGE analysis. The method in brief:
as §3

In general, CC50 refers to the concentration at which the toxic effect on the cells reaches its halfway point. One may read the EC50 as the concentration that produces a half-maximal response. A low value points to greater potency. In general, IC50 refers to the concentration needed to halve the response being measured.

Active and inactive are the calls of the source. The rule behind the calls is not given here.

Regarding `Cc1cn([C@H]2C=C[C@@H](CO)O2)c(=O)[nH]c1=O` [STAVUDINE], the midpoint of cytotoxicity in [1], the CC50 at 120 h, lay at 2200 nM. This compound also showed an EC50 in data set [2] (Human immunodeficiency virus 1, 3B, MT2, 120 h) of 3600 nM.
Turning to `Cc1cc(C#CCCCCCCCC(=O)NCc2cn([C@H]3C[C@H](O)[C@@H](CO)O3)c(=O)[nH]c2=O)cc(C)c1Oc1ccnc(Nc2ccc(C#N)cc2)n1`, the selectivity ratio in [3] came to 18. Moreover, the “Ratio EC50” value in data set [4] worked out at 30.
Turning to `Cc1cc(C#CCCCCCCCC(=O)NCc2cn([C@H]3C[C@H](O)[C@@H](CO[PH](=O)O)O3)c(=O)[nH]c2=O)cc(C)c1Oc1ccnc(Nc2ccc(C#N)cc2)n1`, the Ratio IC50 in data set [5] is 3000. Further, the selectivity ratio in [3] was 27. For the same compound, in data set [4], the “Ratio EC50” value was 16. Besides, in [6], the Activity result is recorded as “Toxic”. Moreover, the outcome in [2] was Active. In data set [7], this compound showed an IC50 of 4.3 nM. In data set [8], the outcome was inactive.
`Nc1ccn([C@H]2CC[C@@H](CO)O2)c(=O)n1` [ZALCITABINE]: the CC50 at 120 h in data set [1] stood at 4000 nM.
The compound `Cc1cc(C)c(Nc2ccnc(Nc3ccc(C#N)cc3)n2)c(C)c1` [DAPIVIRINE] had a CC50 at 120 h in data set [1] of 1900 nM.
On to `Cc1cc(C#CCCCCCCCC(=O)NCc2cn([C@H]3C[C@H](O)[C@@H](COP(=O)(O)OP(=O)(O)OP(=O)(O)O)O3)c(=O)[nH]c2=O)cc(C)c1Oc1ccnc(Nc2ccc(C#N)cc2)n1`, for which, in [5], the Ratio IC50 stood at 2000. In data set [7], this compound displayed an IC50 of 6 nM. Moreover, the result in data set [9] was inactive. In addition, in [8], the outcome was Active.
